High-throughput results (PubChem BioAssay)
Most compounds without a hit are left out; they make up all but 1.5% or so of the library.
CendR NRP1 mod: NRP-1/CendR interaction modulation | O14786 | FAM-RPARPAR peptide binding to NRP-1, fluorescence polarization | inhibition, % at 25 µM | hit rate 0.85% among 360,000 | AID 602438;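 active means inhibition or corrected inhibition above about 18%, plus a signal ratio from 0.5 to 1.5, limit read from the data, passing the limit was not always enough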
Target sequence (O14786 whole entry, looked up): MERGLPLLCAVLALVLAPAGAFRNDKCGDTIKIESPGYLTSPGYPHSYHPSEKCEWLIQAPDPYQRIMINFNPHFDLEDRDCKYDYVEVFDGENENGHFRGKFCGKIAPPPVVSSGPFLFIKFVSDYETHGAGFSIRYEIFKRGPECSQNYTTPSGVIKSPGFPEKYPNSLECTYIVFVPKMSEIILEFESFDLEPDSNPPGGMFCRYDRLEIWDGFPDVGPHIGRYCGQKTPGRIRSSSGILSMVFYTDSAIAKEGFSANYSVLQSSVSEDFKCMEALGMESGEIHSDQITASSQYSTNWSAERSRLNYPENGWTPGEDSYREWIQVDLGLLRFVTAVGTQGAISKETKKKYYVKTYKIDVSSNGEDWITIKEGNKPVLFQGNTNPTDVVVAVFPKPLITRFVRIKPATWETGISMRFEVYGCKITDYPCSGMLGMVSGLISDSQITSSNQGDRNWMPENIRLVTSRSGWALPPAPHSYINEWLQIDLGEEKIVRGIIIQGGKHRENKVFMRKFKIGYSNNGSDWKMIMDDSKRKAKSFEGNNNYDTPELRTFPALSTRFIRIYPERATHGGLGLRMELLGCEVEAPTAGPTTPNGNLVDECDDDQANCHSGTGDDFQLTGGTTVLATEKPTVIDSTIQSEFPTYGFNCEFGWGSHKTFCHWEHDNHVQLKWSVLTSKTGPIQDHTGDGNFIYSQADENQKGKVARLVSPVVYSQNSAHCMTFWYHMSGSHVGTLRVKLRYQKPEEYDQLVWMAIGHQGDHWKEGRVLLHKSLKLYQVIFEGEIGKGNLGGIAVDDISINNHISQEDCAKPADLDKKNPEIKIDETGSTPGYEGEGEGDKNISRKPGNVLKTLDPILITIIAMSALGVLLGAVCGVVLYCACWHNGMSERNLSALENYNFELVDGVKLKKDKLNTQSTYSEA
Fh CTSL1 inh: blocks F. hepatica cathepsin L1 in PFM18AAP counter-screen. hit rate 0.49% among 300,000. inhibition, % at 5.96 µM. recombinant F. hepatica cathepsin L1, Z-Leu-Arg-MCA fluorescence;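 active means inhibition above the mean of all tested compounds plus 3 SD, set per screening campaign, cut at about 17% in these data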;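 further: 0% = plate median of test compound wells and 100% = 1 µM Z-Phe-Ala-diazomethylketone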
MT1-MMP act inh: inhibitors of human MT1-MMP activation | HT1080 RFP-PRO-GFP cells, GFP/RFP ratio fluorescence, overnight; percent of plate control window, DMSO zero | GFP/RFP ratio change, % at 20 µM | hit rate 0.061% among 360,000;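 active means GFP/RFP ratio change of at least 30% with cell ATP level not reduced by more than half and red fluorescence within 50% of control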
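Compound: 20 µM single dose, 1% DMSO / System: HT1080 RFP-PRO-GFP cells / Controls: DMSO and RFP-L50D-GFP cell wells / Read-out basis: GFP/RFP fluorescence ratio / Schedule: overnight compound exposure at 37 °C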
UCH37 inh: human UCH37 deubiquitinating enzyme inhibition; Q9Y5K5; purified proteasome/UCH37, Ub-AMC cleavage fluorescence; inhibition, % (test concentration not listed); hit rate 0.33% among 330,000;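 active means mean inhibition over replicate wells above about 20%, limit read from the data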;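 further: 0% = compound-free wells with enzyme and 100% = wells lacking proteasome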
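Reagent: Ub-AMC substrate; assay system: Proteasome-associated human UCH37 deubiquitinase; controls: no-proteasome and no-compound wells; read-out: % inhibition of Ub-AMC cleavage fluorescence; timing: 30 min preincubation with enzyme, 25 min cleavage at room temperature; signal: AMC fluorescence from Ub-AMC cleavage, excitation 355 nm, emission 460 nm; buffer or medium: Tris-HCl pH 7.4 plus ovalbumin, ATP-MgCl2, DTT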
DAGLB inh: blocks human DAGLB lipase activity; Q8NCG7; hit rate 0.059% among 340,000; inhibition, % at 5.17 µM; AID 504411; HEK293T DAGLB membrane lysate, EnzChek fluorogenic substrate; in the data active means inhibition above about 34%;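 further: 0% = enzyme with vehicle and 100% = wells lacking enzyme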
UCH37 confirm: UCH37 Ub-AMC cleavage inhibition, confirmed | shares compounds with UCH37 inh | Proteasome-bound UCH37, Ub-AMC cleavage fluorescence | inhibition, % at 20 µM | hit rate 27% among 480;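 active means average inhibition over replicates above about 50%, so the earlier screening hit is confirmed, limit read from the data; inactive means the rest, counted as false positives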;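 further: based on cleavage rate fitted by regression over a 30 min kinetic read; 0% = proteasome plus Ub-AMC and 100% = Ub-AMC without proteasome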
Numbers without * were called inactive; · = not tested or not shown; ! = repeats disagree.

SMILES | CendR NRP1 mod | Fh CTSL1 inh | MT1-MMP act inh | UCH37 inh | DAGLB inh | UCH37 confirm
COC(=O)CCC(=O)OC1(C)C(=O)C=C2C=C(C3CC3)N(CCc3c[nH]c4ccccc34)C=C2C1=O (stereo not drawn) | 0 | -11 | -4 | 3 | 3 | ·
COc1cc(OC)c(OC)cc1C=NNC(=O)c1cnccn1 | · | · | · | 41* | · | 27
O=C(NN=Cc1ccc2c(c1)OCO2)c1cc(-c2ccc(F)cc2)nc2ccccc12 | · | · | · | -31 | · | ·
CCC(=O)Nc1cccc(-c2cnc3ccccc3n2)c1 | -1 | -1 | 2 | 8 | -1 | ·
Cc1ccc(NC(=O)c2ccc(Cl)cc2[N+](=O)[O-])nc1 | -2 | 1 | -4 | -6 | -1 | ·
O=C(NN=Cc1ccc[nH]1)C1COc2ccccc2O1 (stereo not drawn) | · | · | · | 7 | · | ·
CSc1nc(NCc2ccco2)c2sc3nc(C(C)C)c4c(c3c2n1)CC(C)(C)OC4 | -36 | -4 | -3 | -46 | -1 | ·
Cc1cc(C)n(CCc2nc(-c3ccc(-c4ccccc4)cc3)cs2)n1 | 4 | -3 | 2 | 1 | -7 | ·
COc1ccc2c(c1)c(C(=O)NN=Cc1cn(C)c3ccccc13)c(C)n2C | · | · | · | 9 | · | ·
CCOC(=O)C(=NNc1ccccc1Cl)N(C)C1CCCCC1 | · | · | · | 1 | · | ·
CCCCS/C(N)=N/N=Cc1ccccc1O | · | · | · | 0 | · | ·
O=c1c2c(O)cc(O)cc2oc2ccc(O)c(OC3OC(CO)C(O)C(O)C3OC3OC(CO)C(O)C(O)C3O)c12 (stereo not drawn) | · | · | · | 16 | · | ·
CC(C)=CCC(C)(C)C1OCCN1C(=O)c1ccccc1 (stereo not drawn) | -4 | 2 | -2 | 63* | -6 | 68*
Oc1ccc2ccccc2c1C=NC12CN3CCN(CN(C3)C1)C2 | 1 | 32* | 0 | 74* | 2 | 72*
CN(C)CCCN(C(=O)c1ccc([N+](=O)[O-])s1)c1nc2cc3c(cc2s1)OCCO3 | 18 | 6 | 2 | 56* | 2 | 4
CCCCOc1ccc(CSC(CC(=O)O)C(=O)O)cc1 (stereo not drawn) | 14 | 5 | -1 | -4 | -4 | ·
CC(=O)Nc1ccc(S(=O)(=O)N2CCC(c3nc4ccc(C)cc4[nH]3)CC2)cc1 | 0 | -4 | -6 | 28* | 0 | 12
COc1cc(/C=N/NC(=O)c2cccnc2)ccc1OCC(=O)N1CCOCC1 | -9 | 3 | 4 | · | -2 | ·
Cc1cc(NC(=O)c2cccc(Cl)c2)n[nH]1 | -2 | -1 | 1 | 35* | 0 | 11
CCN1/C(=C/C(C)=C/c2sc3ccccc3[n+]2CC)Sc2ccccc21 | -264 | 0 | 32 | 28* | 28 | 22
CCN1/C(=C\C=C(C(C)=O)C(C)=O)Sc2ccccc21 | -106 | 11 | -113 | 39* | -8 | 39
O=C(NN=C1CC(=NNC(=O)c2ccncc2)c2ccccc21)c1ccncc1 | · | · | · | 46* | · | 77*
COc1ccc(C(C[N+](=O)[O-])c2c(C)[nH]n(-c3ccccc3)c2=O)cc1 (stereo not drawn) | -3 | 98* | 2 | 77* | -1 | 7
CC(=O)N(C1=C(Cl)C(=O)c2ccccc2C1=O)C1CCCCC1 | 23 | 23* | -181 | 44* | -7 | 54*
Cc1ccc(SC(c2ccccc2)C(Cn2cncn2)C(=O)c2ccccc2)cc1 (stereo not drawn) | -2 | -2 | -1 | 42* | -4 | 20
SMILES | CendR NRP1 mod | Fh CTSL1 inh | MT1-MMP act inh | UCH37 inh | DAGLB inh | UCH37 confirm
CCc1ccc(NC(=O)CCc2c(C)nn(-c3ccc(N4CCOCC4)nn3)c2C)cc1 | 7 | -1 | 2 | -1 | -2 | ·
CC(=O)Nc1ccc(S(=O)(=O)/N=C2\C(=O)c3ccccc3C([O-])=C2n2cc[n+](-c3ccccn3)c2)cc1 | 11 | 31* | -5 | 57* | 2 | 58*
CCCN1C=CC(=CC=C(C#N)C#N)C=C1 | -234 | 7 | -113 | 38* | -11 | 26
COc1cc(/C=C(\C#N)c2nc3ccccc3s2)cc([N+](=O)[O-])c1O | -119 | · | 2 | 26* | 19 | 53*
O=C(Nc1ccccc1)NC1(C(=O)NCCCN2CCOCC2)CCCCC1 | 13 | 0 | 3 | 0 | 0 | ·
Cc1ccc(C=NNC(=O)c2nnn(-c3nonc3N)c2C)o1 | · | · | · | -2 | · | ·
Cc1[nH][nH]c(=O)c1C(c1ccc(-c2ccc(Cl)c(Cl)c2)o1)c1c(C)[nH][nH]c1=O | -17 | 4 | -3 | 42* | -8 | 27
CCN=C1NN=C(c2ccc(C)cc2)CS1 | -40 | 0 | -5 | 6 | -1 | ·
CC(C)c1ccc(C(CC(=O)O)N2Cc3ccccc3C2=O)cc1 (stereo not drawn) | 14 | -8 | -2 | 62* | 0 | 81*
COc1ccc(C(=O)ON=C(c2ccccc2)c2ccncc2)cc1OC | · | · | · | 1 | · | ·
O=C(O)CC1S/C(=N/N=Cc2ccc(-c3ccccc3[N+](=O)[O-])o2)NC1=O (stereo not drawn) | · | · | · | 26* | · | 28
[O-][n+]1cccc2c(Br)cc(Br)c(O)c21 | 13 | 1 | 8 | 45* | 4 | 20
O=C1C=C(N(CCO)Cc2ccccc2)c2ccccc2C1=O | 6 | · | 4 | 92* | -6 | 111*
Cc1ccc(S(=O)(=O)N2CCN(C(=O)c3n[nH]c4ccccc34)CC2)cc1 | 0 | · | 6 | 1 | -1 | ·
CN1CCN(C2=C(Cl)C(=O)c3ccccc3C2=O)CC1 | 36* | · | 6 | 97* | -8 | 97*
Cc1ccc(NC2=C(NCCO)C(=O)c3ccccc3C2=O)cc1 | 8 | 8 | -10 | 26* | 8 | 2
CCN1C(=O)C2(C(C(=O)c3ccc(C)o3)=C(O)C(=O)N2CCCN2CCOCC2)c2ccccc21 (stereo not drawn) | -9 | 1 | -1 | 46* | -1 | 20
CN(C(=O)CSc1ncnc2sc(-c3ccccc3)cc12)C1CCS(=O)(=O)C1 (stereo not drawn) | 1 | 1 | 4 | 0 | -2 | ·
C=CCN1C=CC(=CC=C(C#N)C#N)C=C1 | -216 | 7 | -132 | 29* | -12 | 20
